Source: PubChem BioAssay
Only some compounds are listed: those with a hit (about 1.8% of all), similar ones and a draw of the others.
MIN6 prolif: induces beta-cell replication in MIN6 cells; MIN6 cells proliferation, ATPlite luminescence, 48 h; cells starved in 0.2% serum; 100% = growth in 10% serum; proliferation, % at 10 µM; actives 0.29% (n = 330,000); AID 2380;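 active = compounds whose signal lies at least 3.5 SD above the mean of all wells on their plate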;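 also: 0% = DMSO-treated cells in low-serum medium and 100% = 10% serum control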
iPSC survival up: increases survival of single human iPS cells; hiPSC single-cell survival, ATPlite luminescence; 100% = ROCK inhibitor wells, 0% = DMSO; survival enhancement, % at 20 µM; actives 0.044% (n = 360,000); AID 602274; in the data active = survival enhancement above about 18%;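 also: cells exposed to compounds for 16 hours before the ATP read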
FLuc inh counter: Photinus pyralis luciferase inhibition counter-screen. P08659. inhibition, % at 10 µM. AID 1006. ATPLite firefly luciferase biochemical luminescence, 10 min. actives 1.5% (n = 200,000);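 active = inhibition above about 50% when tested at 10 µM, limit read from the data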
Target sequence (P08659 whole entry, looked up): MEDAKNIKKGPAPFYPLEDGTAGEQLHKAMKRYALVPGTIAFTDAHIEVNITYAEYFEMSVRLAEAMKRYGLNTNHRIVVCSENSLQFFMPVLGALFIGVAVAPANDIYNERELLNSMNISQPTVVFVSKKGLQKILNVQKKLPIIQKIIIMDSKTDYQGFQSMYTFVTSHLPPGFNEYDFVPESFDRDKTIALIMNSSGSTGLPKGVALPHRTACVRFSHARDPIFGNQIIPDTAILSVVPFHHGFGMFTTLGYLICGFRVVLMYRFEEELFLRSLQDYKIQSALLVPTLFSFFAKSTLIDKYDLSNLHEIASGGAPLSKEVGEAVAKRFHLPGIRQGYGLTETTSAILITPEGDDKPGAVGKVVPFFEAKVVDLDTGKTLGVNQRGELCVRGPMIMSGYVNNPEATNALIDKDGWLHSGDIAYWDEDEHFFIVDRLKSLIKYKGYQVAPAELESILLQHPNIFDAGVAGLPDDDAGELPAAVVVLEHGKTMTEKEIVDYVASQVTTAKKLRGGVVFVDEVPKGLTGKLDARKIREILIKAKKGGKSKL
TRAIL sens C8: caspase-8 TRAIL sensitization | NB7+C8 cells + TRAIL, ATPlite viability luminescence | inhibition (viability loss, TRAIL sensitization), % at 10 µM | actives 1% (n = 360,000);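 active = compounds causing at least 50% loss of cell viability in the single-dose screen, relative to plate controls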
FLuc stim CS: affects firefly luciferase, flagging false hits in luciferase stimulation screens; P08659; ATPlite luciferase biochemical, luminescence, 10 min; 0 = ATP-free wells, 1 = DMSO control; activation factor at 10 µM; 200,000 tested, under 10 active; AID 1027;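 active = luciferase activation factor, scaled between plate controls, of at least 2 with compound at 10 µM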
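Assay system: Luciferase/luciferin detection reagent, cell-free biochemical luciferase assay / Read-out: luciferase activation / Benchmarks: No-ATP low control, compound-free enzyme-plus-ATP high control / Medium: PBS buffer for ATP / Detection: luminescence measurement of luciferase light output / Schedule: 10 min at ambient temperature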
PPC-1+TRAIL kill: kills PPC-1 cancer cells in the presence of TRAIL | PPC-1 cells + TRAIL, ATPLite viability luminescence | cell killing (% activity), % at 4 µM or 5 µM | actives 0.41% (n = 220,000) | AID 1443;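 active = cell killing above 50% in the first pass at 4 µM, then a duplicate retest at 5 µM averaging 50% or more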;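 also: plate controls were cells with TRAIL plus DMSO for no effect and medium-only wells lacking cells for full effect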
The depositor's hits bear a star.

What do the screens show for `CCc1ccc(/C=C/C(=O)C2C(=O)c3ccccc3C2=O)cc1`?
MIN6 prolif: -4.5; iPSC survival up: -0.9; FLuc inh counter: 96.3*; TRAIL sens C8: 91.4*; FLuc stim CS: 0; PPC-1+TRAIL kill: 23.6

How did C/C(=N\NC(=O)COc1ccc(C)cc1C(C)C)c1cc2ccccc2o1 do in these assays?
MIN6 prolif: -5.7; iPSC survival up: -2.4; FLuc inh counter: 72.1*; TRAIL sens C8: 47.4; FLuc stim CS: 0.3; PPC-1+TRAIL kill: 15.9

Results for CCN1CCN(Cc2ccc(NC(=O)c3cc(NC(=O)c4cc5cccc(OC)c5o4)cc(OC)c3)cc2C(F)(F)F)CC1 ?
MIN6 prolif: -6.9; iPSC survival up: -3.8; TRAIL sens C8: 94.8*; PPC-1+TRAIL kill: 14.2

Results for COc1ccccc1N1CCN(C(=O)CNC(=O)c2cn(-c3ccccc3OC)c(=O)c3ccccc23)CC1 ?
MIN6 prolif: -3.0; iPSC survival up: -0.1; FLuc inh counter: 42.1; TRAIL sens C8: 22.9; FLuc stim CS: 0.6; PPC-1+TRAIL kill: 28.3

How did Fc1ccccc1N=C1NN=C(c2ccccc2)CS1 do in these assays?
MIN6 prolif: -6.4; iPSC survival up: -0.3; FLuc inh counter: 30.3; TRAIL sens C8: 29.2; FLuc stim CS: 0.7; PPC-1+TRAIL kill: 5.6

Results for CCN1CCN(c2ccc(NC(=O)COc3ccc(Cl)cc3C)cc2)CC1 ?
MIN6 prolif: -6.2; iPSC survival up: 2.4; TRAIL sens C8: 15.3

Results for C[C@@H]1c2ccccc2N2C[C@H](Cc3ccc(C(=O)c4ccccc4)cc3)C[C@@H]12 ?
iPSC survival up: -0.2; TRAIL sens C8: 0.2

Results for Cc1cccc(C2=N/C(=C\c3cccs3)C(=O)O2)c1 ?
MIN6 prolif: 0.0; iPSC survival up: -0.2; FLuc inh counter: 65.0*; TRAIL sens C8: -2.8; FLuc stim CS: 0.3; PPC-1+TRAIL kill: 18.3

Results for Cc1c(OCc2ccc([N+](=O)[O-])cc2)ccc2c3c(c(=O)oc12)CCC3 ?
MIN6 prolif: 0.0*; iPSC survival up: -0.5; FLuc inh counter: -0.2; TRAIL sens C8: 14.1; FLuc stim CS: 1; PPC-1+TRAIL kill: 29.9

How did CCOC(=O)c1cn(-c2ccccc2CO)c2c(F)c(F)c(F)cc2c1=O do in these assays?
MIN6 prolif: -0.6; iPSC survival up: 1.1; FLuc inh counter: -2.0; TRAIL sens C8: 1.7; FLuc stim CS: 1; PPC-1+TRAIL kill: -9.7

Results for CS(=O)(=O)c1cnc2c(-c3ccsc3)cnn2c1N ?
MIN6 prolif: -0.6; iPSC survival up: -0.5; FLuc inh counter: 62.3*; TRAIL sens C8: 8.7; FLuc stim CS: 0.4; PPC-1+TRAIL kill: 42.9

How did CN(C)c1ccc(/C=N\NC(=O)c2csnn2)cc1 do in these assays?
MIN6 prolif: -4.2; iPSC survival up: -1.8; FLuc inh counter: 60.2*; TRAIL sens C8: 25.9; FLuc stim CS: 0.4; PPC-1+TRAIL kill: 34.9

What do the screens show for `COCCCNc1cc(C)nc2ccccc12`?
MIN6 prolif: -2.6; iPSC survival up: -0.5; FLuc inh counter: -8.7; TRAIL sens C8: -4.4; FLuc stim CS: 1.1; PPC-1+TRAIL kill: 13.6

Results for COc1cccc2oc3cc(C#CC4(O)CCCCC4)ccc3c(=O)c12 ?
MIN6 prolif: -8.0; iPSC survival up: -3.4; TRAIL sens C8: 72.2*

How did C=CCN=c1scc(C)n1/N=C/c1ccc(O)c(O)c1 do in these assays?
MIN6 prolif: -5.3; iPSC survival up: -0.9; FLuc inh counter: 9.2; TRAIL sens C8: 27.8; FLuc stim CS: 0.9; PPC-1+TRAIL kill: 28.2

What do the screens show for `N#Cc1c(NC(=O)c2ccccc2)sc2c1CCCCC2`?
MIN6 prolif: -1.2; iPSC survival up: -2.1; FLuc inh counter: 55.3*; TRAIL sens C8: 53.3*; FLuc stim CS: 0.4; PPC-1+TRAIL kill: 35.6

What do the screens show for `COc1cccc(/C=N/NC(=S)Nc2cccc(C(=O)O)c2)c1`?
MIN6 prolif: -2.2; iPSC survival up: -1.7; FLuc inh counter: 52.7*; TRAIL sens C8: 24.4; FLuc stim CS: 0.5; PPC-1+TRAIL kill: 18.9

How did CSCCC(NC(=O)c1ccccc1Br)C(=O)NNC(=O)c1ccncc1 (centres undefined) do in these assays?
MIN6 prolif: -2.1; iPSC survival up: -0.1; TRAIL sens C8: 31.9

What do the screens show for `CCc1ccc2nc(N(CCCN(C)C)C(=O)c3ccc(S(=O)(=O)N4CCc5ccccc5C4)cc3)sc2c1`?
MIN6 prolif: -7.5; iPSC survival up: 0.2; TRAIL sens C8: 79.5*

Results for COc1cc2ccccc2nn1 ?
MIN6 prolif: -1.2; iPSC survival up: -0.5; TRAIL sens C8: -4.5; PPC-1+TRAIL kill: -11.2

What do the screens show for `CCOc1ccc(-c2cc(C(=O)NCCCN3CCN(CC)CC3)c3ccccc3n2)cc1`?
MIN6 prolif: -5.2; iPSC survival up: -4.3; FLuc inh counter: 66.8*; TRAIL sens C8: 47.5; FLuc stim CS: 0.3; PPC-1+TRAIL kill: 30.7

How did CN(C)S(=O)(=O)c1ccc(C(=O)Nc2nnc(SCC(=O)N3CCOCC3)s2)cc1 do in these assays?
iPSC survival up: -2.4; TRAIL sens C8: 59.9*

How did COC(=O)c1sc2nc(-c3ccco3)ccc2c1N do in these assays?
MIN6 prolif: -4.3; iPSC survival up: -2.3; FLuc inh counter: 83.6*; TRAIL sens C8: 57.2*; FLuc stim CS: 0.2; PPC-1+TRAIL kill: 13.6

Results for Cc1cccc(NC(=S)NNC(=O)c2ccc3c(c2)OCO3)c1 ?
MIN6 prolif: 0.0; iPSC survival up: -4.1; FLuc inh counter: 79.1*; TRAIL sens C8: 50.4*; FLuc stim CS: 0.2; PPC-1+TRAIL kill: 48.1

Results for C#CCNC(=O)C1=C[C@H](C(C)(C)C)C[C@H](OCCCCO)O1 ?
MIN6 prolif: 1.5; iPSC survival up: 0.0; TRAIL sens C8: -5.9

Results for CCCn1c(/C=C/c2ccccc2)nc2ccccc21 ?
MIN6 prolif: -4.0; iPSC survival up: -3.3; FLuc inh counter: 71.9*; TRAIL sens C8: 52.6*; FLuc stim CS: 0.3; PPC-1+TRAIL kill: 36.6

Results for COc1cccc(NC(=O)c2nn(C)cc2Br)c1 ?
MIN6 prolif: -3.0; iPSC survival up: 1.3; TRAIL sens C8: -7.7

Results for COc1ccc2nc(C)cc(SCC(=O)N/N=C/c3ccco3)c2c1 ?
MIN6 prolif: 0.0; iPSC survival up: 1.7; TRAIL sens C8: -10.2

How did N#C/C(=C/c1ccc2c(c1)OCO2)C(=O)Nc1ccc(O)cc1 do in these assays?
MIN6 prolif: -1.4; iPSC survival up: -0.6; FLuc inh counter: 60.2*; TRAIL sens C8: 22.1; FLuc stim CS: 0.4; PPC-1+TRAIL kill: 0.5
